The subject of data set [1] is 4T1 murine triple negative breast cancer cells. Kind of data set: Resazurin cell viability assay on 4T1 cells. The settings on record: Mus musculus, 4T1, 72 h, read-out: IC50 4T1. It is filed as cell-based. A digest of the protocol:
(§1)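 Cells were seeded in 96-well plates (4T1 10,000, A549 10,000, HL-60 20,000 per well), with adherent lines settling overnight. Test compound came from a 10 mM DMSO stock, serially diluted in medium to 1.56–50 µM (some 39 nM–12.5 µM), for 72 h; three biological replicates. Resazurin (0.15 mg/ml stock, 20 µl per 100 µl) ran 2 h at 37 °C, read at 530/580 nm. Viability was set against untreated and blank wells; IC50 from curves.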

Data set [2] has as its system HL‐60 human acute promyelocytic leukemia cells. Kind of data set: Resazurin cell viability assay on HL-60 cells. Conditions: HL-60, 72 h, read-out: IC50 HL‐60. It is filed as cell-based. The essentials: as §1
For data set [3], the system named is 4T1, A549, and HL‐60 cells. It counts as cell-based. Conditions: resazurin assay, 72 h, up to 50 µM, three cancer cell lines. A digest of the protocol:
as §1

Data set [4] deals with HL‐60 cells. The data set can be described thus: Annexin V / propidium iodide flow cytometry. It counts as cell-based, human. Conditions: 6 µM, 24 h; for Late apoptotic cells (AnnV+/PI+) / Living cells (AnnV−/PI−): mean ± SD; for Late apoptotic cells (AnnV+/PI+): untreated 9.5 ± 2.7%; for Living cells (AnnV−/PI−): untreated 85 ± 3.9%. The essentials: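 HL-60 cells (100,000) were treated for 24 h at 1, 3 or 6 µM, then resuspended in Annexin V binding buffer (0.01 M HEPES, 0.14 M NaCl, 2.5 mM CaCl2). Annexin V-Alexa 488 was added for 15 min in the dark at room temperature, then PI (10 µg/ml). Quadrant percentages were taken by flow cytometry; three biological replicates, mean ± SD; two-tailed t test against untreated.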

In data set [5] the test system is HL‐60 cells. Kind of data set: Cell cycle analysis by flow cytometry. It counts as cell-based, human. Conditions: 72 h.

Take `CCOC(=O)c1[nH]c(N)nc1-c1cccc(NC(=O)c2cc3ccccc3[nH]2)c1` [Compound 16, Ethyl 4‐(3‐(1H‐indole‐2‐carboxamido)phenyl)−2‐amino‐1H‐imidazole‐5‐carboxylate]: the IC50 in data set [1] was found to be 19.3 µM; in data set [2], 14.4 µM.

Turning to `CCOC(=O)c1[nH]c(N)nc1-c1cccc(NC(=O)c2ccc3cccc(O)c3n2)c1` [Compound 17, Ethyl 2‐amino‐4‐(3‐(8‐hydroxyquinoline‐2‐carboxamido)phenyl)−1H‐imidazole‐5‐carboxylate], the IC50 in data set [1] was found to be 17.1 µM; in data set [2] it was 5.81 µM. Moreover, the “Cytotoxic / antiproliferative activity in words” value in data set [3] is reported as “low antiproliferative activity”.

With `Nc1nc(-c2cccc(NC(=O)c3ccc4cccc(O)c4n3)c2)c(C(=O)c2ccccc2)[nH]1` [Compound 18, N‐(3‐(2‐amino‐5‐benzoyl‐1H‐imidazol‐4‐yl)phenyl)−8‐hydroxyquinoline‐2‐carboxamide], the IC50 in data set [1] is 13.9 µM; in data set [2] it was 8.95 µM. The “Cytotoxic / antiproliferative activity in words” value in data set [3] is listed as “low antiproliferative activity”.

Take `Nc1nc(-c2cccc(NC(=O)c3ccc4ccccc4n3)c2)c(C(=O)c2ccccc2)[nH]1` [Compound 19, N‐(3‐(2‐amino‐5‐benzoyl‐1H‐imidazol‐4‐yl)phenyl)quinoline‐2‐carboxamide]: the “Cytotoxic / antiproliferative activity in words” value in data set [3] was “completely inactive”.

Turning to `Nc1nc(-c2cccc(NC(=O)c3ccccn3)c2)c(C(=O)c2ccccc2)[nH]1` [Compound 20, N‐(3‐(2‐amino‐5‐benzoyl‐1H‐imidazol‐4‐yl)phenyl)picolinamide], the IC50 stood at 30.7 µM in data set [1] and 24.8 µM in data set [2].

Take `Nc1nc(-c2cccc(NC(=O)c3cc(Br)c[nH]3)c2)c(C(=O)c2ccccc2)[nH]1` [Compound 21, N‐(3‐(2‐amino‐5‐benzoyl‐1H‐imidazol‐4‐yl)phenyl)‐4‐bromo‐1H‐pyrrole‐2‐carboxamide]: the “Cytotoxic / antiproliferative activity in words” value in data set [3] was “completely inactive”.

For the compound `Nc1nc(-c2cccc(NC(=O)c3ccc[nH]3)c2)c(C(=O)c2ccccc2)[nH]1` [Compound 22, N‐(3‐(2‐amino‐5‐benzoyl‐1H‐imidazol‐4‐yl)phenyl)‐1H‐pyrrole‐2‐carboxamide], in data set [2], the IC50 came to 6.9 µM. For the same compound, the “Cytotoxic / antiproliferative activity in words” value in data set [3] is recorded as “low antiproliferative activity”.

Take `CCOC(=O)c1[nH]c(N)nc1-c1cccc(NC(=O)c2cc3cc(OC)ccc3[nH]2)c1` [Compound 24, Ethyl 2‐amino‐4‐(3‐(5‐methoxy‐1H‐indole‐2‐carboxamido)phenyl)‐1H‐imidazole‐5‐carboxylate]: the figures for the IC50 in data set [1] and in data set [2] were 12.6 µM and 7.57 µM, respectively. Further, the “Cytotoxic / antiproliferative activity in words” value in data set [3] is recorded as “low antiproliferative activity”.

Consider `Nc1nc(-c2cccc(NC(=O)c3cc4ccccc4[nH]3)c2)c(C(=O)c2ccccc2)[nH]1` [Compound 25, N‐(3‐(2‐amino‐5‐benzoyl‐1H‐imidazol‐4‐yl)phenyl)‐1H‐indole‐2‐carboxamide], for which, in data set [2], the IC50 was determined as 6.34 µM. The “Cytotoxic / antiproliferative activity in words” value in data set [3] is on record as “low antiproliferative activity”.

For the compound `COc1ccc2[nH]c(C(=O)Nc3cccc(-c4nc(N)[nH]c4C(C)=O)c3)cc2c1` [Compound 26, N‐(3‐(5‐acetyl‐2‐amino‐1H‐imidazol‐4‐yl)phenyl)‐5‐methoxy‐1H‐indole‐2‐carboxamide], the IC50 in data set [1] turned out to be 35 µM; in data set [2] it was 24.8 µM.

Consider `CC(=O)c1[nH]c(N)nc1-c1cccc(NC(=O)c2cc3cc(F)ccc3[nH]2)c1` [Compound 30, N‐(3‐(5‐acetyl‐2‐amino‐1H‐imidazol‐4‐yl)phenyl)‐5‐fluoro‐1H‐indole‐2‐carboxamide], for which the IC50 was determined as 25.3 µM in data set [1] and 25 µM in data set [2].

As to `CCOC(=O)c1[nH]c(N)nc1-c1cccc(NC(=O)c2cc3cc(F)ccc3[nH]2)c1` [Compound 31, Ethyl 2‐amino‐4‐(3‐(5‐fluoro‐1H‐indole‐2‐carboxamido)phenyl)‐1H‐imidazole‐5‐carboxylate], the IC50 in data set [1] stood at 14.4 µM; in data set [2], 10 µM.

Consider `Nc1nc(-c2cc(NC(=O)c3cc4cc(Br)ccc4[nH]3)ccc2Cl)c(C(=O)c2ccccc2)[nH]1` [Compound 32, N‐(3‐(2‐amino‐5‐benzoyl‐1H‐imidazol‐4‐yl)‐4‐chlorophenyl)‐5‐bromo‐1H‐indole‐2‐carboxamide], for which the IC50 in data set [1] worked out at 12.4 µM. Moreover, the concentration for half-maximal inhibition (IC50) in data set [2] amounted to 7.82 µM. Moreover, in data set [3], the “Cytotoxic / antiproliferative activity in words” value was “hampered the viability of all three tested cell lines”. Besides, in data set [4], the “Late apoptotic cells (AnnV+/PI+)” value is given as 11.7 ± 2.6% and the “Living cells (AnnV−/PI−)” value is recorded as 78.9 ± 1.6%. For the same compound, in data set [5], the “Concentrations at which arrest in G0/G1 phase occurred” value lay in the range of 1 to 6 µM and the “Effect on cell cycle distribution, in words” value (shortened to “Effect”) was “significantly disturbed cell cycle distribution”.

For the compound `Nc1nc(-c2cc(Cl)cc(NC(=O)c3cc4cc(Br)ccc4[nH]3)c2)c(C(=O)c2ccccc2)[nH]1` [Compound 33, N‐(3‐(2‐amino‐5‐benzoyl‐1H‐imidazol‐4‐yl)‐5‐chlorophenyl)‐5‐bromo‐1H‐indole‐2‐carboxamide], the IC50 in data set [1] amounted to 11.5 µM. In addition, in data set [2], the IC50 came to 6.44 µM. The “Cytotoxic / antiproliferative activity in words” value in data set [3] is given as “hampered the viability of all three tested cell lines”. Further, in data set [4], the “Late apoptotic cells (AnnV+/PI+)” value amounted to 15.6 ± 1.8% and the “Living cells (AnnV−/PI−)” value was 79.1 ± 1.9%. The “Cells in G0/G1 phase” value in data set [5] (6 µM, control 64.3 ± 1.9%) is reported as 74.1 ± 1.4%. For the same compound, in data set [5], the “Concentrations at which arrest in G0/G1 phase occurred” value is 3 to 6 µM and the “Effect” value was “significantly disturbed cell cycle distribution”.

Turning to `Cc1ccc(NC(=O)c2cc3cc(Br)ccc3[nH]2)cc1-c1nc(N)[nH]c1C(=O)c1ccccc1` [Compound 34, N‐(3‐(2‐amino‐5‐benzoyl‐1H‐imidazol‐4‐yl)‐4‐methylphenyl)‐5‐bromo‐1H‐indole‐2‐carboxamide], the IC50 in data set [1] stood at 27 µM; in data set [2] it was 24.3 µM.

For `Nc1nc(-c2ccc(NC(=O)c3cc4cc(Br)ccc4[nH]3)cc2)c(C(=O)c2ccccc2)[nH]1` [Compound 35, N‐(4‐(2‐amino‐5‐benzoyl‐1H‐imidazol‐4‐yl)phenyl)‐5‐bromo‐1H‐indole‐2‐carboxamide], the IC50 came to 11 µM in data set [1] and 6.77 µM in data set [2]. Also, the “Cytotoxic / antiproliferative activity in words” value in data set [3] is reported as “hampered the viability of all three tested cell lines”. In data set [4], the “AnnexinV translocation, in words” value is “did not influenced AnnexinV translocation significantly”. Besides, the “Cells in G2/M phase” value in data set [5] (1 µM, untreated 17.3 ± 1.7%) is 20.8 ± 0.4%. Also, the “Effect” value in data set [5] is reported as “significantly disturbed cell cycle distribution”.
